Laboratory results from ChEMBL document CHEMBL1795269, “Novel (E)-5-styryl-2,2'-bithiophene derivatives as ligands for β-amyloid plaques” (Eur J Med Chem, 2011).

What was measured:
[1] = Octanol-phosphate buffer partition coefficient, log D of the compound at pH 7.4; format: physicochemical
In short: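 Radiotracer added to premixed n-octanol (3 g) and PBS (0.05 M, pH 7.4; 3 g), and partitioned between the two phases.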

[2] = system: Blood; assay: Biodistribution in Kunming mouse blood at 1 uCi, iv after 2 mins by gamma counting; format: ADME, organism-based; details: in vivo
In short: (§1)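 Female normal KunMing mice, about 20 g. [125I]-labelled tracer (1 μCi) in 100 μL saline injected into the tail vein. Mice killed at set times after injection; organs removed, weighed and counted in a gamma counter. %ID/g of wet tissue calculated against diluted aliquots of the injected dose.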

[3] = system: Blood; assay: Biodistribution in Kunming mouse blood at 1 uCi, iv after 15 mins by gamma counting; format: ADME, organism-based; details: in vivo, 0.25 h; in short: as §1
[4] = system: Blood; assay: Biodistribution in Kunming mouse blood at 1 uCi, iv after 30 mins by gamma counting; format: ADME, organism-based; details: in vivo, 0.5 h; in short: as §1
[5] = system: Blood; assay: Biodistribution in Kunming mouse blood at 1 uCi, iv after 60 mins by gamma counting; format: ADME, organism-based; details: in vivo, 1 h; in short: as §1
[6] = system: Blood; assay: Biodistribution in Kunming mouse blood at 1 uCi, iv after 120 mins by gamma counting; format: ADME, organism-based; details: in vivo, 2 h; in short: as §1
[7] = system: Brain; assay: Biodistribution in Kunming mouse brain at 1 uCi, iv after 2 mins by gamma counting; format: ADME, organism-based; details: in vivo; in short: as §1
[8] = system: Brain; assay: Biodistribution in Kunming mouse brain at 1 uCi, iv after 15 mins by gamma counting; format: ADME, organism-based; details: in vivo, 0.25 h; in short: as §1
[9] = system: Brain; assay: Biodistribution in Kunming mouse brain at 1 uCi, iv after 30 mins by gamma counting; format: ADME, organism-based; details: in vivo, 0.5 h; in short: as §1
[10] = system: Brain; assay: Biodistribution in Kunming mouse brain at 1 uCi, iv after 60 mins by gamma counting; format: ADME, organism-based; details: in vivo, 1 h; in short: as §1
[11] = system: Brain; assay: Biodistribution in Kunming mouse brain at 1 uCi, iv after 120 mins by gamma counting; format: ADME, organism-based; details: in vivo, 2 h; in short: as §1
[12] = system: Heart; assay: Biodistribution in Kunming mouse heart at 1 uCi, iv after 2 mins by gamma counting; format: ADME, organism-based; details: in vivo; in short: as §1
[13] = system: Heart; assay: Biodistribution in Kunming mouse heart at 1 uCi, iv after 15 mins by gamma counting; format: ADME, organism-based; details: in vivo, 0.25 h; in short: as §1
[14] = system: Heart; assay: Biodistribution in Kunming mouse heart at 1 uCi, iv after 30 mins by gamma counting; format: ADME, organism-based; details: in vivo, 0.5 h; in short: as §1
[15] = system: Heart; assay: Biodistribution in Kunming mouse heart at 1 uCi, iv after 60 mins by gamma counting; format: ADME, organism-based; details: in vivo, 1 h; in short: as §1
[16] = system: Heart; assay: Biodistribution in Kunming mouse heart at 1 uCi, iv after 120 mins by gamma counting; format: ADME, organism-based; details: in vivo, 2 h; in short: as §1
[17] = system: Liver; assay: Biodistribution in Kunming mouse liver at 1 uCi, iv after 2 mins by gamma counting; format: ADME, organism-based; details: in vivo; in short: as §1
[18] = system: Liver; assay: Biodistribution in Kunming mouse liver at 1 uCi, iv after 15 mins by gamma counting; format: ADME, organism-based; details: in vivo, 0.25 h; in short: as §1
[19] = system: Liver; assay: Biodistribution in Kunming mouse liver at 1 uCi, iv after 30 mins by gamma counting; format: ADME, organism-based; details: in vivo, 0.5 h; in short: as §1
[20] = system: Liver; assay: Biodistribution in Kunming mouse liver at 1 uCi, iv after 60 mins by gamma counting; format: ADME, organism-based; details: in vivo, 1 h; in short: as §1
[21] = system: Liver; assay: Biodistribution in Kunming mouse liver at 1 uCi, iv after 120 mins by gamma counting; format: ADME, organism-based; details: in vivo, 2 h; in short: as §1
[22] = system: Spleen; assay: Biodistribution in Kunming mouse spleen at 1 uCi, iv after 2 mins by gamma counting; format: ADME, organism-based; details: in vivo; in short: as §1
[23] = system: Spleen; assay: Biodistribution in Kunming mouse spleen at 1 uCi, iv after 15 mins by gamma counting; format: ADME, organism-based; details: in vivo, 0.25 h; in short: as §1
[24] = system: Spleen; assay: Biodistribution in Kunming mouse spleen at 1 uCi, iv after 30 mins by gamma counting; format: ADME, organism-based; details: in vivo, 0.5 h; in short: as §1
[25] = system: Spleen; assay: Biodistribution in Kunming mouse spleen at 1 uCi, iv after 60 mins by gamma counting; format: ADME, organism-based; details: in vivo, 1 h; in short: as §1
[26] = system: Spleen; assay: Biodistribution in Kunming mouse spleen at 1 uCi, iv after 120 mins by gamma counting; format: ADME, organism-based; details: in vivo, 2 h; in short: as §1
[27] = system: Lung; assay: Biodistribution in Kunming mouse lung at 1 uCi, iv after 2 mins by gamma counting; format: ADME, organism-based; details: in vivo; in short: as §1
[28] = system: Lung; assay: Biodistribution in Kunming mouse lung at 1 uCi, iv after 15 mins by gamma counting; format: ADME, organism-based; details: in vivo, 0.25 h; in short: as §1
[29] = system: Lung; assay: Biodistribution in Kunming mouse lung at 1 uCi, iv after 30 mins by gamma counting; format: ADME, organism-based; details: in vivo, 0.5 h; in short: as §1
[30] = system: Lung; assay: Biodistribution in Kunming mouse lung at 1 uCi, iv after 60 mins by gamma counting; format: ADME, organism-based; details: in vivo, 1 h; in short: as §1
[31] = system: Lung; assay: Biodistribution in Kunming mouse lung at 1 uCi, iv after 120 mins by gamma counting; format: ADME, organism-based; details: in vivo, 2 h; in short: as §1
[32] = system: Kidney; assay: Biodistribution in Kunming mouse kidney at 1 uCi, iv after 2 mins by gamma counting; format: ADME, organism-based; details: in vivo; in short: as §1
[33] = system: Kidney; assay: Biodistribution in Kunming mouse kidney at 1 uCi, iv after 15 mins by gamma counting; format: ADME, organism-based; details: in vivo, 0.25 h; in short: as §1
[34] = system: Kidney; assay: Biodistribution in Kunming mouse kidney at 1 uCi, iv after 60 mins by gamma counting; format: ADME, organism-based; details: in vivo, 1 h; in short: as §1
[35] = system: Kidney; assay: Biodistribution in Kunming mouse kidney at 1 uCi, iv after 120 mins by gamma counting; format: ADME, organism-based; details: in vivo, 2 h; in short: as §1
[36] = system: Stomach; assay: Biodistribution in Kunming mouse stomach assessed per organ at 1 uCi, iv after 2 mins by gamma counting; format: ADME, organism-based; details: in vivo; in short: as §1
[37] = system: Stomach; assay: Biodistribution in Kunming mouse stomach assessed per organ at 1 uCi, iv after 15 mins by gamma counting; format: ADME, organism-based; details: in vivo, 0.25 h; in short: as §1
[38] = system: Stomach; assay: Biodistribution in Kunming mouse stomach assessed per organ at 1 uCi, iv after 30 mins by gamma counting; format: ADME, organism-based; details: in vivo, 0.5 h; in short: as §1
[39] = system: Stomach; assay: Biodistribution in Kunming mouse stomach assessed per organ at 1 uCi, iv after 60 mins by gamma counting; format: ADME, organism-based; details: in vivo, 1 h
[40] = system: Stomach; assay: Biodistribution in Kunming mouse stomach assessed per organ at 1 uCi, iv after 120 mins by gamma counting; format: ADME, organism-based; details: in vivo, 2 h; in short: as §1
[41] = system: Muscle tissue; assay: Biodistribution in Kunming mouse muscle at 1 uCi, iv after 2 mins by gamma counting; format: ADME, organism-based; details: in vivo; in short: as §1
[42] = system: Muscle tissue; assay: Biodistribution in Kunming mouse muscle at 1 uCi, iv after 15 mins by gamma counting; format: ADME, organism-based; details: in vivo, 0.25 h; in short: as §1
[43] = system: Muscle tissue; assay: Biodistribution in Kunming mouse muscle at 1 uCi, iv after 30 mins by gamma counting; format: ADME, organism-based; details: in vivo, 0.5 h; in short: as §1
[44] = system: Muscle tissue; assay: Biodistribution in Kunming mouse muscle at 1 uCi, iv after 60 mins by gamma counting; format: ADME, organism-based; details: in vivo, 1 h; in short: as §1
[45] = system: Muscle tissue; assay: Biodistribution in Kunming mouse muscle at 1 uCi, iv after 120 mins by gamma counting; format: ADME, organism-based; details: in vivo, 2 h; in short: as §1
[46] = system: Kidney; assay: Biodistribution in Kunming mouse kidney at 1 uCi, iv after 30 mins by gamma counting; format: ADME, organism-based; details: in vivo, 0.5 h; in short: as §1

Compound `[125I]c1ccc(/C=C/c2ccc(-c3cccs3)s2)cc1` has a logD [1] of 3.31, a Drug uptake [2] of 12.1 % ID/g and a Drug uptake [3] of 1.38 % ID/g. For the same compound, the Drug uptake [4] was 1.16 % ID/g, the Drug uptake [5] was 1.29 % ID/g and the Drug uptake [6] was 1.76 % ID/g. The Drug uptake [7] was 2.11 % ID/g, the Drug uptake [8] was 0.42 % ID/g and the Drug uptake [9] was 0.41 % ID/g. It also gave a Drug uptake [10] of 0.47 % ID/g, a Drug uptake [11] of 0.55 % ID/g and a Drug uptake [12] of 5.53 % ID/g. The Drug uptake [13] was 3.37 % ID/g, the Drug uptake [14] was 3.35 % ID/g and the Drug uptake [15] was 2.09 % ID/g. The Drug uptake [16] was 3.39 % ID/g, the Drug uptake [17] was 47.12 % ID/g and the Drug uptake [18] was 40.18 % ID/g. The Drug uptake [19] was 42.17 % ID/g, the Drug uptake [20] was 47.7 % ID/g and the Drug uptake [21] was 45.74 % ID/g. The Drug uptake [22] was 11.46 % ID/g, the Drug uptake [23] was 12.61 % ID/g and the Drug uptake [24] was 14.82 % ID/g. The Drug uptake [25] was 14.58 % ID/g, the Drug uptake [26] was 21.98 % ID/g and the Drug uptake [27] was 20.89 % ID/g. It also gave a Drug uptake [28] of 18.99 % ID/g, a Drug uptake [29] of 15.69 % ID/g and a Drug uptake [30] of 12.99 % ID/g. The Drug uptake [31] was 6.29 % ID/g, the Drug uptake [32] was 4.69 % ID/g and the Drug uptake [33] was 4.37 % ID/g. For the same compound, the Drug uptake [34] was 4.91 % ID/g, the Drug uptake [35] was 6.35 % ID/g and the Drug uptake [36] was 0.61 %ID. The Drug uptake [37] was 1.48 %ID, the Drug uptake [38] was 3.25 %ID and the Drug uptake [39] was 4.28 %ID. For the same compound, the Drug uptake [40] was 3.36 %ID, the Drug uptake [41] was 0.85 % ID/g and the Drug uptake [42] was 0.97 % ID/g. The Drug uptake [43] was 1.25 % ID/g, the Drug uptake [44] was 0.93 % ID/g and the Drug uptake [45] was 0.76 % ID/g. For the same compound, the Drug uptake [46] was 4.56 % ID/g.
